# Data reported in paper PMC4233149 (Clinical cancer research : an official journal of the …, 2014).
# Marks after values point to notes of the source that are not given here.
# Assay: Phase I safety and tolerability, weekly
# Assay type: in vivo, human
# Procedure, shortened: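 Oral weekly dose escalation followed a 3+3 design (planned 90, 135, 200, 300mg, intermediate doses allowed), then a modified toxicity-probability-interval confirmation stage. A DLT was any drug-related CTCAE v3.0 ≥G4 hematological, ≥G3 febrile neutropenia or ≥G3 non-hematological toxicity. Safety visits, glucose, C-peptide and HbA1c monitoring followed a fixed schedule; AEs were graded by CTCAE v3.0.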
smiles,measurement,setting,value
NC1(c2ccc(-c3nc4ccn5c(=O)[nH]nc5c4cc3-c3ccccc3)cc2)CCC1 [MK-2206],"Anorexia, number of AEs","90mg QW, G1, all cycles",0 (0)
same,"Dermatitis acneiform, number of AEs","90mg QW, G1, all cycles",0 (0)
same,"Diarrhea, number of AEs","90mg QW, G1, all cycles",1 (1)
same,"Dry skin, number of AEs","90mg QW, G1, all cycles",0 (0)
same,"Fatigue, number of AEs","90mg QW, G1, all cycles",1 (1)
same,"Nausea, number of AEs","90mg QW, G1, all cycles",0 (0)
same,"Pruritus, number of AEs","90mg QW, G1, all cycles",0 (0)
same,"Rash (all rash terms collated), number of AEs","90mg QW, G1, all cycles",0 (0)
same,"Stomatitis, number of AEs","90mg QW, G1, all cycles",0 (0)
same,"Vomiting, number of AEs","90mg QW, G1, all cycles",1 (1)
same,"Anorexia, number of AEs","90mg QW, G1, cycle 1",0 (0)
same,"Dermatitis acneiform, number of AEs","90mg QW, G1, cycle 1",0 (0)
same,"Diarrhea, number of AEs","90mg QW, G1, cycle 1",1 (1)
same,"Dry skin, number of AEs","90mg QW, G1, cycle 1",0 (0)
same,"Fatigue, number of AEs","90mg QW, G1, cycle 1",1 (1)
same,"Nausea, number of AEs","90mg QW, G1, cycle 1",0 (0)
same,"Pruritus, number of AEs","90mg QW, G1, cycle 1",0 (0)
same,"Rash (all rash terms collated), number of AEs","90mg QW, G1, cycle 1",0 (0)
same,"Stomatitis, number of AEs","90mg QW, G1, cycle 1",0 (0)
same,"Vomiting, number of AEs","90mg QW, G1, cycle 1",1 (1)
same,"Anorexia, number of AEs","135mg QW, G1, all cycles",0 (0)
same,"Dermatitis acneiform, number of AEs","135mg QW, G1, all cycles",1 (1)
same,"Diarrhea, number of AEs","135mg QW, G1, all cycles",0 (0)
same,"Dry skin, number of AEs","135mg QW, G1, all cycles",0 (0)
same,"Dysgeusia, number of AEs","135mg QW, G1, all cycles",0 (0)
same,"Fatigue, number of AEs","135mg QW, G1, all cycles",0 (0)
same,"Nausea, number of AEs","135mg QW, G1, all cycles",0 (0)
same,"Pruritus, number of AEs","135mg QW, G1, all cycles",1 (1)
same,"Rash (all rash terms collated), number of AEs","135mg QW, G1, all cycles",1 (1)
same,"Stomatitis, number of AEs","135mg QW, G1, all cycles",0 (0)
same,"Vomiting, number of AEs","135mg QW, G1, all cycles",0 (0)
same,"Anorexia, number of AEs","135mg QW, G1, cycle 1",0 (0)
same,"Dermatitis acneiform, number of AEs","135mg QW, G1, cycle 1",1 (1)
same,"Diarrhea, number of AEs","135mg QW, G1, cycle 1",0 (0)
same,"Dry skin, number of AEs","135mg QW, G1, cycle 1",0 (0)
same,"Dysgeusia, number of AEs","135mg QW, G1, cycle 1",0 (0)
same,"Fatigue, number of AEs","135mg QW, G1, cycle 1",0 (0)
same,"Nausea, number of AEs","135mg QW, G1, cycle 1",0 (0)
same,"Pruritus, number of AEs","135mg QW, G1, cycle 1",1 (1)
same,"Rash (all rash terms collated), number of AEs","135mg QW, G1, cycle 1",1 (1)
same,"Stomatitis, number of AEs","135mg QW, G1, cycle 1",0 (0)
same,"Vomiting, number of AEs","135mg QW, G1, cycle 1",0 (0)
same,"Dermatitis acneiform, number of AEs","150mg QW, G1, all cycles",0 (0)
same,"Diarrhea, number of AEs","150mg QW, G1, all cycles",0 (0)
same,"Dry skin, number of AEs","150mg QW, G1, all cycles",0 (0)
same,"Dysgeusia, number of AEs","150mg QW, G1, all cycles",0 (0)
same,"Fatigue, number of AEs","150mg QW, G1, all cycles",0 (0)
same,"Nausea, number of AEs","150mg QW, G1, all cycles",0 (0)
same,"Pruritus, number of AEs","150mg QW, G1, all cycles",0 (0)
same,"Rash (all rash terms collated), number of AEs","150mg QW, G1, all cycles",0 (0)
same,"Stomatitis, number of AEs","150mg QW, G1, all cycles",0 (0)
same,"Vomiting, number of AEs","150mg QW, G1, all cycles",2 (2)
same,"Dermatitis acneiform, number of AEs","150mg QW, G1, cycle 1",0 (0)
same,"Diarrhea, number of AEs","150mg QW, G1, cycle 1",0 (0)
same,"Dry skin, number of AEs","150mg QW, G1, cycle 1",0 (0)
same,"Dysgeusia, number of AEs","150mg QW, G1, cycle 1",0 (0)
same,"Fatigue, number of AEs","150mg QW, G1, cycle 1",0 (0)
same,"Nausea, number of AEs","150mg QW, G1, cycle 1",0 (0)
same,"Pruritus, number of AEs","150mg QW, G1, cycle 1",0 (0)
same,"Rash (all rash terms collated), number of AEs","150mg QW, G1, cycle 1",0 (0)
same,"Stomatitis, number of AEs","150mg QW, G1, cycle 1",0 (0)
same,"Vomiting, number of AEs","150mg QW, G1, cycle 1",2 (2)
same,"Anorexia, number of AEs","150mg QW, G2, all cycles",0 (0)
same,"Dermatitis acneiform, number of AEs","150mg QW, G2, all cycles",0 (0)
same,"Diarrhea, number of AEs","150mg QW, G2, all cycles",0 (0)
same,"Dry skin, number of AEs","150mg QW, G2, all cycles",0 (0)
same,"Dysgeusia, number of AEs","150mg QW, G2, all cycles",0 (0)
same,"Fatigue, number of AEs","150mg QW, G2, all cycles",0 (0)
same,"Nausea, number of AEs","150mg QW, G2, all cycles",1 (1)
same,"Pruritus, number of AEs","150mg QW, G2, all cycles",0 (0)
same,"Rash (all rash terms collated), number of AEs","150mg QW, G2, all cycles",0 (0)
same,"Stomatitis, number of AEs","150mg QW, G2, all cycles",0 (0)
same,"Vomiting, number of AEs","150mg QW, G2, all cycles",0 (0)
same,"Anorexia, number of AEs","150mg QW, G2, cycle 1",0 (0)
same,"Dermatitis acneiform, number of AEs","150mg QW, G2, cycle 1",0 (0)
same,"Diarrhea, number of AEs","150mg QW, G2, cycle 1",0 (0)
same,"Dry skin, number of AEs","150mg QW, G2, cycle 1",0 (0)
same,"Dysgeusia, number of AEs","150mg QW, G2, cycle 1",0 (0)
same,"Fatigue, number of AEs","150mg QW, G2, cycle 1",0 (0)
same,"Nausea, number of AEs","150mg QW, G2, cycle 1",1 (1)
same,"Pruritus, number of AEs","150mg QW, G2, cycle 1",0 (0)
same,"Rash (all rash terms collated), number of AEs","150mg QW, G2, cycle 1",0 (0)
same,"Stomatitis, number of AEs","150mg QW, G2, cycle 1",0 (0)
same,"Vomiting, number of AEs","150mg QW, G2, cycle 1",0 (0)
same,"Anorexia, number of AEs","150mg QW, G3, all cycles",0 (0)
same,"Dermatitis acneiform, number of AEs","150mg QW, G3, all cycles",0 (0)
same,"Diarrhea, number of AEs","150mg QW, G3, all cycles",0 (0)
same,"Dry skin, number of AEs","150mg QW, G3, all cycles",0 (0)
same,"Dysgeusia, number of AEs","150mg QW, G3, all cycles",0 (0)
same,"Fatigue, number of AEs","150mg QW, G3, all cycles",0 (0)
same,"Nausea, number of AEs","150mg QW, G3, all cycles",0 (0)
same,"Pruritus, number of AEs","150mg QW, G3, all cycles",0 (0)
same,"Rash (all rash terms collated), number of AEs","150mg QW, G3, all cycles",3
same,"Stomatitis, number of AEs","150mg QW, G3, all cycles",0 (0)
same,"Vomiting, number of AEs","150mg QW, G3, all cycles",0 (0)
same,"Anorexia, number of AEs","150mg QW, G3, cycle 1",0 (0)
same,"Dermatitis acneiform, number of AEs","150mg QW, G3, cycle 1",0 (0)
same,"Diarrhea, number of AEs","150mg QW, G3, cycle 1",0 (0)
same,"Dry skin, number of AEs","150mg QW, G3, cycle 1",0 (0)
same,"Dysgeusia, number of AEs","150mg QW, G3, cycle 1",0 (0)
same,"Fatigue, number of AEs","150mg QW, G3, cycle 1",0 (0)
same,"Nausea, number of AEs","150mg QW, G3, cycle 1",0 (0)
same,"Pruritus, number of AEs","150mg QW, G3, cycle 1",0 (0)
same,"Stomatitis, number of AEs","150mg QW, G3, cycle 1",0 (0)
same,"Vomiting, number of AEs","150mg QW, G3, cycle 1",0 (0)
same,"Rash (all rash terms collated), number of AEs","150mg QW, G3, cycle 1, dose-limiting toxicity",1
same,"Anorexia, number of AEs","200mg QW, G1, all cycles",1 (1)
same,"Dermatitis acneiform, number of AEs","200mg QW, G1, all cycles",0 (0)
same,"Diarrhea, number of AEs","200mg QW, G1, all cycles",2 (2)
same,"Dry skin, number of AEs","200mg QW, G1, all cycles",1 (1)
same,"Dysgeusia, number of AEs","200mg QW, G1, all cycles",0 (0)
same,"Nausea, number of AEs","200mg QW, G1, all cycles",4 (4)
same,"Stomatitis, number of AEs","200mg QW, G1, all cycles",2 (2)
same,"Vomiting, number of AEs","200mg QW, G1, all cycles",2 (2)
same,"Anorexia, number of AEs","200mg QW, G1, cycle 1",1 (1)
same,"Dermatitis acneiform, number of AEs","200mg QW, G1, cycle 1",0 (0)
same,"Diarrhea, number of AEs","200mg QW, G1, cycle 1",2 (2)
same,"Dry skin, number of AEs","200mg QW, G1, cycle 1",1 (1)
same,"Dysgeusia, number of AEs","200mg QW, G1, cycle 1",0 (0)
same,"Nausea, number of AEs","200mg QW, G1, cycle 1",4 (4)
same,"Stomatitis, number of AEs","200mg QW, G1, cycle 1",2 (2)
same,"Vomiting, number of AEs","200mg QW, G1, cycle 1",2 (2)
same,"Anorexia, number of AEs","200mg QW, G2, all cycles",0 (0)
same,"Dermatitis acneiform, number of AEs","200mg QW, G2, all cycles",0 (0)
same,"Diarrhea, number of AEs","200mg QW, G2, all cycles",0 (0)
same,"Dry skin, number of AEs","200mg QW, G2, all cycles",0 (0)
same,"Dysgeusia, number of AEs","200mg QW, G2, all cycles",0 (0)
same,"Fatigue, number of AEs","200mg QW, G2, all cycles",1 (1)
same,"Nausea, number of AEs","200mg QW, G2, all cycles",1 (1)
same,"Rash (all rash terms collated), number of AEs","200mg QW, G2, all cycles",4 (4)
same,"Stomatitis, number of AEs","200mg QW, G2, all cycles",0 (0)
same,"Vomiting, number of AEs","200mg QW, G2, all cycles",0 (0)
same,"Anorexia, number of AEs","200mg QW, G2, cycle 1",0 (0)
same,"Dermatitis acneiform, number of AEs","200mg QW, G2, cycle 1",0 (0)
same,"Diarrhea, number of AEs","200mg QW, G2, cycle 1",0 (0)
same,"Dry skin, number of AEs","200mg QW, G2, cycle 1",0 (0)
same,"Dysgeusia, number of AEs","200mg QW, G2, cycle 1",0 (0)
same,"Fatigue, number of AEs","200mg QW, G2, cycle 1",1 (1)
same,"Nausea, number of AEs","200mg QW, G2, cycle 1",1 (1)
same,"Rash (all rash terms collated), number of AEs","200mg QW, G2, cycle 1",4 (4)
same,"Stomatitis, number of AEs","200mg QW, G2, cycle 1",0 (0)
same,"Vomiting, number of AEs","200mg QW, G2, cycle 1",0 (0)
same,"Anorexia, number of AEs","200mg QW, G3, all cycles",0 (0)
same,"Dermatitis acneiform, number of AEs","200mg QW, G3, all cycles",1^c (1)
same,"Diarrhea, number of AEs","200mg QW, G3, all cycles",0 (0)
same,"Dry skin, number of AEs","200mg QW, G3, all cycles",0 (0)
same,"Dysgeusia, number of AEs","200mg QW, G3, all cycles",0 (0)
same,"Fatigue, number of AEs","200mg QW, G3, all cycles",0 (0)
same,"Nausea, number of AEs","200mg QW, G3, all cycles",0 (0)
same,"Pruritus, number of AEs","200mg QW, G3, all cycles",0 (0)
same,"Rash (all rash terms collated), number of AEs","200mg QW, G3, all cycles",3^c (3)
same,"Stomatitis, number of AEs","200mg QW, G3, all cycles",0 (0)
same,"Vomiting, number of AEs","200mg QW, G3, all cycles",0 (0)
same,"Anorexia, number of AEs","200mg QW, G3, cycle 1",0 (0)
